Read-outs that look alike come from different tables or passages of the source.
Key:
uterus weight response = tested on: uterus weight response; set-up: species or system rat; settings: predicted and in vivo BMDL50 to BMDU50, rats
In short: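 Generic rat PBK models used for reverse dosimetry of MCF-7 proliferation and YES concentration-response data. In vitro concentrations corrected for unbound fraction (RED in assay medium and rat serum; 10% FBS medium taken as half the 5% FBS fub), then converted to blood concentrations and dose levels. Literature uterotrophic data: absolute uterus weight increase, not body-weight normalised. BMR 50% over control; BMD50 with 95% BMDL50–BMDU50.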

[1] = format: in vitro ADME; settings: bovine; for recovery: in vitro MCF-7 proliferation assay medium containing 5% FBS; for fraction unbound: in vitro proliferation assay medium with 5% FBS
[2] = Rapid equilibrium dialysis, fraction unbound in rat serum; format: in vitro ADME; settings: for recovery: rat serum; for fraction unbound: serum
[3] = Generic PBK model evaluation: predicted versus reported Cmax in rat blood; settings: oral administration, rats
In short: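 The generic PBK model predicted parent-compound blood concentration–time curves after single oral dosing in rats, using partition coefficients calculated from log Pow and hepatic clearance from rat liver S9. Doses matched those of the published in vivo kinetic studies. Predicted Cmax was compared with literature blood data, and the difference was expressed as a fold value.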

[4] = Hepatic clearance by substrate depletion in rat liver S9; format: in vitro ADME; settings: Sprague-Dawley, liver S9, pH 7.4
In short: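 Rat liver S9 (pooled, male or female Sprague-Dawley, 0.5 mg/ml) was incubated with 3 µM substrate (added from a 100-fold DMSO stock). Sampling ran 0–90 min against cofactor-free controls, with UPLC quantification. CLint came from the linear part of ln(Ccompound/Ccontrol) versus time. Triplicates, 3 independent studies.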

recovery [2]	fraction unbound [2]	Difference in Cmax between the model predictions and the in vivo kinetic data [3]	SMILES	Potency comparison from BMD50 values (Figure 8) (uterus weight response)	recovery [1]	fraction unbound [1]	microsomal CLint at 3 µM ([4]; female)	microsomal CLint at 3 µM ([4]; male)
–	–	–	CC(C)(c1ccc(O)cc1)c1ccc(O)cc1 [BPA, bisphenol A]	least potent	–	–	–	–
82%	0.35 ± 0.07	2.2 fold	O=c1oc2cc(O)ccc2c2oc3cc(O)ccc3c12 [COU, coumestrol]	–	79%	0.69 ± 0.034	–	–
77%	0.48 ± 0.08	–	CC/C(=C(/CC)c1ccc(O)cc1)c1ccc(O)cc1 [DES, Diethylstilbestrol]	most potent	79%	0.74 ± 0.02	–	–
–	–	–	C[C@]12CC[C@@H]3c4ccc(O)cc4CC[C@H]3[C@@H]1CC[C@@H]2O [E2, 17β-estradiol]	most potent	–	–	–	–
80%	0.46 ± 0.03	–	C#C[C@]1(O)CC[C@H]2[C@@H]3CCc4cc(O)ccc4[C@H]3CC[C@@]21C [EE2, 17α-ethinylestradiol]	most potent	86%	0.72 ± 0.18	–	–
83%	0.07 ± 0.02	–	O=c1c(-c2ccc(O)cc2)coc2cc(O)cc(O)c12 [GEN, genistein]	–	88%	0.8 ± 0.04	–	–

SMILES	recovery [2]	fraction unbound [2]	Difference in Cmax between the model predictions and the in vivo kinetic data [3]	Potency comparison from BMD50 values (Figure 8) (uterus weight response)	recovery [1]	fraction unbound [1]	microsomal CLint at 3 µM ([4]; female)	microsomal CLint at 3 µM ([4]; male)
COc1ccc(C(c2ccc(OC)cc2)C(Cl)(Cl)Cl)cc1 [MXC, methoxychlor]	76%	0.27 ± 0.04	–	–	77%	0.73 ± 0.29	313 ± 5 µL/min/mg	448 ± 8 µL/min/mg

Reference: paper PMC9186316 (Toxicological Sciences, 2019)
